Measured values: paper PMC10952047 (iScience, 2024)
No end group written: not given here.

Target: T1, CKR-1 (Caenorhabditis elegans, UniProt P91487)
T1 sequence (P91487 1-421): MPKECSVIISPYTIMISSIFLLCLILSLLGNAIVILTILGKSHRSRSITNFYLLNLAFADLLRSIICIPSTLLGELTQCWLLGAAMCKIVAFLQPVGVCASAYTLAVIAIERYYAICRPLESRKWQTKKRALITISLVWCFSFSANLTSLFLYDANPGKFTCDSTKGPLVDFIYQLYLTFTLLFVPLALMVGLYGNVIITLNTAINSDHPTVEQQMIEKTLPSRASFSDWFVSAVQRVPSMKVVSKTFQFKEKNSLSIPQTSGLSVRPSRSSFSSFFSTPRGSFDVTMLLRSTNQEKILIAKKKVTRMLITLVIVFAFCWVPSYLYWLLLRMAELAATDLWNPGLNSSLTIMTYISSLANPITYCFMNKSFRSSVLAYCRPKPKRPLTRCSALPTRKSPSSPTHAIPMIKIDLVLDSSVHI
Format: cell-based, C. elegans
Outline: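 CKR-1 cDNA cloned into pGH19, and 50 ng sense cRNA injected per oocyte. Oocytes kept 2-3 days at 18°C in ND96. TEVC at -80 mV with 3 M KCl electrodes. Perfusion switched from ND96 to high-K+ bath (96 mM KCl, pH 7.3) to read […] Ca2+-gated Cl- currents evoked by synthetic peptide. Washout in high-K+, then ND96.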

In the case of DYRPLQF-NH2 [NLP-12a], the EC50 is reported as 0.0265 µM and the “EC50 of NLP-12a relative to NLP-18a” value (ratio of EC50 values, X. laevis oocytes expressing CKR-1) is reported as “approximately twice that of NLP-18a”.
